E coli WT exp: growth inhibitors of E. coli BW25113 wild type. 98,000 tested, 0.15% active. growth inhibition, % at 100 µM. OD600 absorbance. AID 710;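 active means growth inhibition above about 50% at one test dose, limit read from the data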;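 further: growth measured after 20 h incubation at 37 °C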
PostGolgi ctrl: yeast control strain growth, post-Golgi counter-screen; 98,000 tested, 5% active; efflux-deficient yeast background strain, growth absorbance A615, 16 h; AID 738; inhibition, % at 10 µM
PostGolgi yeast: growth inhibition of a yeast mutant, post-Golgi transport screen. post-Golgi transport phenotypic cell assay. 98,000 tested, 0.9% active. inhibition, % at 10 µM. AID 739;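 further: yeast cells grown in 1536-well plates; yeast grown about 18 h at 30C before absorbance read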
PLAP activator: activates human placental alkaline phosphatase; activation fold at 20 µM; 96,000 tested, 1.2% active; P05187; purified PLAP enzyme, luminescent substrate read-out; active compounds read high; in the data active means activation fold above about 2
tolC growth inh: blocks growth of E. coli BW25113 tolC mutant | OD615 | growth inhibition, % at 10 µM (by protocol) | 65,000 tested, 2.2% active;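 active means growth inhibition at or above a cutoff equal to the mean over every tested compound plus 3 SD, cut at about 60% in these data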;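 further: growth measured after 20 h incubation at 37 °C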
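Assay system: tolC-deleted E. coli BW25113. Medium: kanamycin-containing LB broth (50 µg/mL). Dosing: 10 µM final, single dose. Timing: bacterial growth with compound for 20 h at 37 °C. Detection: A615 absorbance measurement. Read-out basis: growth inhibition in percent.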
HePTP inh: human HePTP phosphatase inhibition; recombinant HePTP phosphatase activity, OD absorbance; P35236; AID 521; inhibition, % at 20 µM; 110,000 tested, 0.64% active; in the data active means inhibition above about 50%
Target sequence (P35236 whole entry, looked up): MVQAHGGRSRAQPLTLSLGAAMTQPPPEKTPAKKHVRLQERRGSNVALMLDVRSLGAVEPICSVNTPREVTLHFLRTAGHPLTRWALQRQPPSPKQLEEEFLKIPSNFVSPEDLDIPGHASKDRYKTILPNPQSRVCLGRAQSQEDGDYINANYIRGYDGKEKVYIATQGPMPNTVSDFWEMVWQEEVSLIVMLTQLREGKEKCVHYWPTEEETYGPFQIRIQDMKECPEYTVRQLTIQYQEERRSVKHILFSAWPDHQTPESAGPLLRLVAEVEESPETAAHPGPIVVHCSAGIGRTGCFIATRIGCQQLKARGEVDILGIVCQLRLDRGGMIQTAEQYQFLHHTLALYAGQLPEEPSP
A number is an active result; – = inactive; · = not tested or not shown. This is a sample that favours compounds with a hit; in the whole collection about 5.5% have one here. Unless noted, no stated cut-off is given here; in the data, active means inhibition above about 30%; inactive means the rest.

SMILES	E coli WT exp	PostGolgi ctrl	PostGolgi yeast	PLAP activator	tolC growth inh	HePTP inh
COc1ccc(OC)c(NC(=O)CSc2ccc3ccccc3c2)c1	–	39.7	–	–	·	·
O=C1c2cccc3cccc(c23)C(=O)N1CCN1CCN(S(=O)(=O)c2cccc3cccnc23)CC1	·	·	·	·	·	–
CCOC(=O)c1ccc(NC(=O)c2cn(-c3ccccc3)nc2-c2ccncc2)cc1	–	30.5	90.3	–	·	·
CCOC(=O)C(NC(=O)Nc1ncccn1)(Oc1ccccc1)C(F)(F)F (stereo unspecified)	–	32	–	–	–	–
Cc1ccc(OCC(O)CN2C(C)(C)CC(O)CC2(C)C)c(C)c1 (stereo unspecified)	·	·	·	·	·	–
CCOC(=O)CP(=O)(c1ccc(C)cc1)c1ccc(C)cc1	·	·	·	·	·	–
Cc1ccccc1NC(=S)NC(=O)c1ccc(Cl)cc1	·	·	·	·	·	–
CCc1ccccc1NS(=O)(=O)c1ccc2[nH]cc(C(=O)NCc3ccco3)c(=O)c2c1	–	–	–	·	100	–
CCOC(=O)C1CCN(C(=O)C2CCN(S(=O)(=O)c3cccc4cccnc34)CC2)CC1	–	32	–	–	–	–
COc1ccccc1NC(=O)C1=C(C)NC(=S)NC1c1ccc(Cl)cc1 (stereo unspecified)	·	·	·	·	·	–
Cc1cc(Nc2cccc(C(=O)O)c2)n2ncnc2n1	·	·	·	·	·	–
Cc1cccc(NC(=O)CSc2nc3ccc(N4C(=O)c5ccccc5C4=O)cc3s2)c1C	–	–	–	–	·	–
CCSc1ncc(/C=N/Nc2ccccc2)n1C	–	–	–	–	·	·
Cc1ccc(NC(=O)C2COc3ccccc3O2)cc1 (stereo unspecified)	·	·	·	·	·	–
Cc1nc(-n2nnc3ccccc32)c2c3c(sc2n1)CCCC3	–	32.2	–	–	–	–
COc1ccc2[nH]c(=O)c(CN(Cc3cccnc3)C(=O)Nc3ccccc3)cc2c1	–	94	105	–	–	–
O=[N+]([O-])c1ccc(N2CCN(S(=O)(=O)c3ccc4ccccc4c3)CC2)c(Cl)c1	·	·	·	·	·	–
Cc1ccc(S(=O)(=O)N2CN(Cc3ccco3)c3nc4ccccc4nc32)cc1C	–	32	–	–	·	·
FC(F)(F)c1ccc2nnc(-c3cc(Br)ccc3OCc3ccccc3)n2c1	·	·	·	·	·	55
c1ccc(CNc2c3c(nc4ncnn24)CCCC3)nc1	–	–	–	2.5	–	–
Cc1cc(C)nc(Nc2nc(C)c3cc4c(cc3n2)OCO4)n1	–	36	–	–	–	–
Cc1cc(C)c(S(=O)(=O)Nc2ccc(Cl)c3cccnc23)c(C)c1	·	·	·	·	·	–
O=C(CCOc1ccccc1)Nc1cccc([N+](=O)[O-])c1	·	·	·	·	·	92
O=[N+]([O-])c1ccc(-c2cnc(SCc3ccccc3Cl)[nH]2)cc1	–	42.2	–	–	·	·
CCn1cc(C(=O)NCc2cccnc2)c(=O)c2cc(F)c(N3CCN(C(=O)c4ccco4)CC3)cc21	97	–	–	–	·	·
SMILES	E coli WT exp	PostGolgi ctrl	PostGolgi yeast	PLAP activator	tolC growth inh	HePTP inh
COc1ccc(-c2[nH]ncc2/C=N\NS(=O)(=O)c2ccccc2)cc1OC	–	–	–	–	·	·
COc1ccc(-c2cnc(N)nc2-c2ccc(OC)cc2O)cc1	–	–	–	–	–	–
CCCCNC(=O)c1sc(=S)n2c1[nH]c(=O)c1ccccc12	–	44	–	–	100	–
Nc1ncnc2nc(SCc3ccccc3)[nH]c12	–	–	–	2	–	–
S=C(NCCSc1ccccn1)Nc1ccccc1	·	·	·	·	·	–
CCOC(=O)C1CN(c2cc3c(cc2F)c(=O)c(C(=O)O)cn3CC)OC1C(=O)OCC (stereo unspecified)	–	–	–	–	98	–
CC(=O)Nc1cccc(N2C(=O)CCC2=O)c1	–	38	–	–	·	·
CCOc1ccc(NC(=O)CSc2nnc(-c3ccccc3Cl)n2Cc2ccco2)cc1	–	35	–	–	–	–
COC(=O)c1c(NC(=O)c2ccc(C)o2)sc2c1CCCCC2	–	–	–	–	63.0	–
CCOC(=O)C1=C(c2ccccc2)NC(SCC(=O)Nc2cccc(C)c2)=C(C#N)C1c1ccco1 (stereo unspecified)	–	–	–	–	–	–
CCOC(=O)c1ccc(NC(=O)c2nn(C)cc2Br)cc1	–	35.2	–	–	–	–
O=C(Cc1ccccc1)Nc1nnc(CCc2ccccc2)s1	·	·	·	·	·	–
Cc1cc(OCC(=O)NNC(=O)c2cccc(Cl)c2)ccc1Br	·	·	·	·	·	–
O=C(Nc1nc(-c2ccccc2)cs1)C(c1ccccc1)c1ccccc1	·	·	·	·	·	–
Oc1ccc(N2CCN(C(=S)NCCc3ccccc3)CC2)cc1	–	90	105	–	·	·
Cc1noc(C)c1CSc1nc2ccccc2c(=O)n1-c1ccccc1	–	–	–	–	–	–
O=C(Nc1ccc(N2CCN(C(=O)c3ccccc3)CC2)cc1)c1cc2ccccc2o1	–	–	–	–	–	–
CCCOc1ccc(/C=N/NS(=O)(=O)c2ccc3ccccc3c2)cc1OC	·	·	·	·	·	103.4
C=CCNC(=S)NNC(=O)c1ccc2c(c1)OCO2	–	–	–	2.2	·	·
O=C(CCl)N(c1ccccc1)c1c[nH]c2ccccc12	–	–	–	–	·	·
S=C(Nc1ccccn1)c1ccccn1	–	–	–	2.4	–	–
C=C(C)COc1ccc(-c2[nH]ncc2-c2ccccc2)c(O)c1	–	62	45	–	·	·
O=C(Nc1ccccc1-c1ccccc1)c1ccc(F)cc1	·	·	·	·	·	–
O=C(CCSc1nnc2scc(-c3ccccc3)n12)NCc1ccc2c(c1)OCO2	–	–	–	–	–	–
NC1=NC(=O)/C(=C\c2ccc(S(=O)(=O)O)cc2)S1	·	·	·	·	·	–
SMILES	E coli WT exp	PostGolgi ctrl	PostGolgi yeast	PLAP activator	tolC growth inh	HePTP inh
Cc1ccccc1NC(=O)C1CC(=O)N(c2cccc([N+](=O)[O-])c2)C1 (stereo unspecified)	·	·	·	·	·	–
OC1CCCN(c2c3c(nc4cc(-c5cccc(Cl)c5)nn24)CCC3)C1 (stereo unspecified)	–	96	–	·	–	–
O=c1[nH]cnc2c([N+](=O)[O-])cccc12	–	32.3	–	–	·	·
CCCn1c(SCc2ccccc2)nc2c1c(=O)[nH]c(=O)n2C	–	49.5	–	–	–	–
CCC(=O)Nc1nc(-c2ccc(Cl)c(Cl)c2)cs1	·	·	·	·	·	–
C=CCn1c(O)c(C2=c3ccccc3=NC2=O)sc1=Nc1ccc(O)cc1	·	·	·	·	100	–
S=c1[nH]nc(-c2ccccc2)n1C1CCCCC1	·	·	·	·	·	–
Cc1ccc2nc(Nc3ncc4c(n3)CCCC4=O)nc(C)c2c1	·	·	·	–	–	–
Oc1ccc(Br)cc1CN1CCN(C2CCN(Cc3ccccc3)CC2)CC1	·	·	·	·	·	–
COc1cccc(NC(=O)Cn2c(-c3cncs3)nc3ccccc32)c1	–	–	–	2	–	–
O=C(CSc1ccc(Cl)cc1Cl)N1CCC(c2nc3ccccc3s2)CC1	–	38	–	–	·	·
NC1=NC(=O)/C(=C\c2cc(Br)ccc2OCc2ccccc2F)S1	·	·	·	·	·	–
N#CCCn1cc(C=O)c(-c2ccc(-c3ccccc3)cc2)n1	·	·	·	·	·	–

Screens from PubChem BioAssay.
